Activity calls are given as the source filed them. The calls are words filed in the database; no cut-off is given here.
What was measured:
Histone deacetylase 8 = molecular target: T1, Histone deacetylase 8 (Homo sapiens, UniProt Q9BY41); test: Inhibition of full length human recombinant HDAC8 expressed in baculovirus infected insect S9 cells using Ac-Leu-GlyLys(Tfa)-AMC as substrate after 30 mins by fluorescence assay
T1 sequence (Q9BY41 whole entry): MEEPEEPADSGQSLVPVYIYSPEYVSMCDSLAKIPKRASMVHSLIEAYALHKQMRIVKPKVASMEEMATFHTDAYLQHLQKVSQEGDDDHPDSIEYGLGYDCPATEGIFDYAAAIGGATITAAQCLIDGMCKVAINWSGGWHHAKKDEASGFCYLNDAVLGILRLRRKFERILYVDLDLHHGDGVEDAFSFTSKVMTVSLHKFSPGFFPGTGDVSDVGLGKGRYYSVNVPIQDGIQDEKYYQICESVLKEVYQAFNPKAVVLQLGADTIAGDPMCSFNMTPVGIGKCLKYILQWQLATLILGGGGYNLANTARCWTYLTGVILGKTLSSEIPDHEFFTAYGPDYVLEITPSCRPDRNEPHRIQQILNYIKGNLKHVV

[1] = molecular target: Histone deacetylase 2 (Homo sapiens) (UniProt Q92769); settings: MV4-11, 12.5 to 200 nM
Sequence of Histone deacetylase 2 (Homo sapiens) (Q92769 whole entry): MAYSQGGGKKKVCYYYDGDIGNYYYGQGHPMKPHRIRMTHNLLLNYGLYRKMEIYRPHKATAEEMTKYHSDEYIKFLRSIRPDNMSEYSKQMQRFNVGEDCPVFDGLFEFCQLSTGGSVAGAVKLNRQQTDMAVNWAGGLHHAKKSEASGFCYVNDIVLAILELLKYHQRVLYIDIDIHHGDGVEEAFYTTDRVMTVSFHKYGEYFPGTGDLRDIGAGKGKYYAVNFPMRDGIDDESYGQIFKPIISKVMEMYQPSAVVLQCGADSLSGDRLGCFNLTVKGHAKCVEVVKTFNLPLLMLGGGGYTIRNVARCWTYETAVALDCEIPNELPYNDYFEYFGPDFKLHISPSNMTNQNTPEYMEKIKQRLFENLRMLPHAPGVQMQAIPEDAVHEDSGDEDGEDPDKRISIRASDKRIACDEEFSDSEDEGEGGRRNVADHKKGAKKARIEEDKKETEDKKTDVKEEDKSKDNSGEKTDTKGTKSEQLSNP

HEL [2] = test: Induction of apoptosis in human HEL cells after 24 hrs by 7-AAD-annexin-V/propidium iodide staining-based flow cytometric analysis; type: functional, cell-based
In short: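 HEL cells (1 × 10⁵/well) grown 24 h, then treated 24 h at 0.5, 1 or 2 µM in fresh medium; 0.1% DMSO control. Cells collected, washed with cold PBS, stained in binding buffer with 7-AAD and propidium iodide (PE-Annexin V kit) 15 min at 25 °C in the dark; apoptotic fraction by flow cytometry.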

Histone deacetylase 4 = Histone deacetylase 4 (Homo sapiens, UniProt P56524); test: Inhibition of human recombinant HDAC4 expressed in baculovirus infected insect S9 cells using Ac-Leu-GlyLys(Tfa)-AMC as substrate after 30 mins by fluorescence assay
Sequence of Histone deacetylase 4 (P56524 whole entry): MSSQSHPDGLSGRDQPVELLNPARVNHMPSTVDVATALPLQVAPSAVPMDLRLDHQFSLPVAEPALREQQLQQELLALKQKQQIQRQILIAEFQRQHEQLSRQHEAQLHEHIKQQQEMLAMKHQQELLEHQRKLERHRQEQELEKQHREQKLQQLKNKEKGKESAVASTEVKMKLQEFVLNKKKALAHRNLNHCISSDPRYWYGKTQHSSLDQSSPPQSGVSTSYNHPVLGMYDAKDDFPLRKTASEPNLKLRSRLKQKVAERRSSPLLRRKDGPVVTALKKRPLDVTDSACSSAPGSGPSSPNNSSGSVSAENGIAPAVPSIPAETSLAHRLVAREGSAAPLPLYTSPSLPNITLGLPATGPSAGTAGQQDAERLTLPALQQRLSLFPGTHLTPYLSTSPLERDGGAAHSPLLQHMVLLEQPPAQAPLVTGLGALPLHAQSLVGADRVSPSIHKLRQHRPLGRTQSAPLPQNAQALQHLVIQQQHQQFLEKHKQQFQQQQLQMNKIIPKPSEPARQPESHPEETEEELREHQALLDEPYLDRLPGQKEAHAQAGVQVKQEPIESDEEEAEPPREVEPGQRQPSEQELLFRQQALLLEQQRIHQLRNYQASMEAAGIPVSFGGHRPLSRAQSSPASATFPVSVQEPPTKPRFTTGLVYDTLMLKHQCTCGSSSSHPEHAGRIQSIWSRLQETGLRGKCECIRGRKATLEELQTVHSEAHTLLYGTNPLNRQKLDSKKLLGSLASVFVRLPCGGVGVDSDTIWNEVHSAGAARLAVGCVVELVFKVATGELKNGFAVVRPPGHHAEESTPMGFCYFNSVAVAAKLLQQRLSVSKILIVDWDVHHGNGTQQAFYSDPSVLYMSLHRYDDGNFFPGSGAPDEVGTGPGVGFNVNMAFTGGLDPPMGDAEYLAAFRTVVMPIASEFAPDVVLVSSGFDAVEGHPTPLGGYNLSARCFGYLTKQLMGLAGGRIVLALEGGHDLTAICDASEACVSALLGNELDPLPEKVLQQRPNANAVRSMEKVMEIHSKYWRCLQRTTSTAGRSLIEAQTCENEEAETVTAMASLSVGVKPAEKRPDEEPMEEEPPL

HEL [3] = test: Antitumor activity against human HEL cells xenografted in BALB/c-nu mouse assessed as decrease in tumor volume at 120 mg/kg/day, po administered for 21 days measured every 3 days during compound dosing relative to control; type: functional
[4] = Cytotoxicity against human U937 cells assessed as growth inhibition after 48 hrs by MTT assay; type: functional, cell-based; settings: U-937, 48 h
HEL [5] = test: Cell cycle arrest in human HEL cells assessed as accumulation at G2 phase at 0.5 uM after 48 hrs by propidium iodide staining-based flow cytometric analysis (reference value: 5.28%); type: functional
HeLa = test: Cytotoxicity against human HeLa cells assessed as growth inhibition after 48 hrs by MTT assay; type: functional, cell-based
HEL [6] = test: Cytotoxicity against hemoglobin treated human HEL cells assessed as growth inhibition at 2 uM treated for 24 hrs post hemoglobin challenge measured after 48 hrs by MTT assay; type: functional, cell-based
In short: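 HEL cells in RPMI 1640/10% FBS, 37 °C, 5% CO₂, plated ≥4 h before treatment; pretreated 1 h with hemoglobin (0, 2.5, 5, 10 or 20 µM), then 2 µM compound for 24 h, incubated a further 48 h. MTT 0.5%, 4 h, formazan dissolved in DMSO, absorbance 490 and 630 nm; percent growth inhibition versus control; three independent experiments, mean ± SD.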

Mus musculus = test: Toxicity in BALB/c-nu mouse xenografted with human HEL cells assessed as body weight loss at 120 mg/kg/day, po administered for 21 days measured everyday during compound dosing; type: organism-based; parameters: route oral; settings: in vivo, 504 h
In short: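 Male BALB/c-nu mice with s.c. HEL xenografts, 6 per group, given 120 mg/kg/day orally for 21 days; vehicle group received PBS containing DMSO. Body weight monitored regularly during treatment; mean ± SD.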

Histone deacetylase 11 = molecular target: T2, Histone deacetylase 11 (Homo sapiens, UniProt Q96DB2); test: Inhibition of full length human recombinant HDAC11 expressed in baculovirus infected insect S9 cells after 30 mins by fluorescence assay
T2 sequence (Q96DB2 whole entry): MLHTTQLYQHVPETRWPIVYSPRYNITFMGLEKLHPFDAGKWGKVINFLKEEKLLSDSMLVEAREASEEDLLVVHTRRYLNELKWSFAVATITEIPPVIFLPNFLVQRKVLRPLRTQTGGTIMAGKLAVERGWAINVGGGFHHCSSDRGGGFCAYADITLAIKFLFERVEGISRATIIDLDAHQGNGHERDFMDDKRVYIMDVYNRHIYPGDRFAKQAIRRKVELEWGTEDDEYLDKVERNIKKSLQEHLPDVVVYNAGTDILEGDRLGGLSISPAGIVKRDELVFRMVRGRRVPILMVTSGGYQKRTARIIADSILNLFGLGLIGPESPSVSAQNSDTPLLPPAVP

HUVEC = test: Cytotoxicity against HUVEC assessed as growth inhibition after 48 hrs by MTT assay; type: cell-based; settings: Homo sapiens
[7] = molecular target: Histone deacetylase 1 (Homo sapiens) (UniProt Q13547); settings: MV4-11, 12.5 to 200 nM
Sequence of Histone deacetylase 1 (Homo sapiens) (Q13547 whole entry): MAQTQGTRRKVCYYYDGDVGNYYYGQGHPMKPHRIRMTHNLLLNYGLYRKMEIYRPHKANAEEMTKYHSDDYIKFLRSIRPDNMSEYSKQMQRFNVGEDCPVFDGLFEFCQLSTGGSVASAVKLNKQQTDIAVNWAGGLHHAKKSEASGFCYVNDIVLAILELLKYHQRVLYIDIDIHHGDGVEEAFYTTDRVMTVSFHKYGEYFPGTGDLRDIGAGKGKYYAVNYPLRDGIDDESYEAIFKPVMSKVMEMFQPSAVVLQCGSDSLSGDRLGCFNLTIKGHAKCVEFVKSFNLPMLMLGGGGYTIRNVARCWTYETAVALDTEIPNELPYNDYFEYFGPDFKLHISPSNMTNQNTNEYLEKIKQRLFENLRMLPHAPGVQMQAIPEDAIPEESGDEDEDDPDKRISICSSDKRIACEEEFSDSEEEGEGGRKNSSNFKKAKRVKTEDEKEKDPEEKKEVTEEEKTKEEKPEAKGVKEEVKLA

O=C(CCCCCOc1no[n+]([O-])c1S(=O)(=O)c1ccccc1)NO
IC50 (Histone deacetylase 8): 343 nM | inhibition [1]: Active | Activity (HEL [2]): Dose-dependent effect | IC50 (Histone deacetylase 4): 30 nM | T/C (HEL [3]): 39% | IC50 [4]: 3100 nM | Activity (HEL [5]): 0.45% | IC50 (HeLa): 1550 nM | growth inhibition (GI) (HEL [6]): inactive | Activity (Mus musculus): Non-toxic | IC50 (Histone deacetylase 11): 608 nM | IC50 (HUVEC): 27100 nM | inhibition [7]: Active
